Source: PubChem BioAssay
The source made the active and inactive calls.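 How the source made its calls, unless noted: active means inhibition of the reporter signal at or above 50%; inactive means inhibition below 50%.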

Legend:
[1] = inhibitors of TNFa-induced NFkB p65 translocation, primary screen, imaging, HUVEC, MLSMR starter and 10KST1 sets (AID 438;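 active means inhibition above 20% together with a positive visual image hit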;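 further: compound added about 3h40 before a 20 min TNFalpha stimulation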;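 on inhibition: signal is the nuclear over cytoplasmic p65 intensity ratio per well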); settings: HUVEC TNFa-induced p65 nuclear translocation; cell count: measured here: nuclei count (cytotoxicity indicator), at 2.08 µM; inhibition: at 2 µM, stronger effect = higher value, 0% TNFa-plus-vehicle, 100% no-TNFa wells
[2] = reduction of polyQ htt aggregates in cells – imaging, exon1htt(103Q)mCFP cells, high-content imaging, primary screen (AID 483;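 active means visual image review flags a hit and inhibition of aggregation exceeds 20%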;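 further: compound exposure lasted 3 days before fixation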;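 on nuclei count: percent of the per-plate median nuclei count of sample wells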); settings: exon1htt(103Q)mCFP cell line, aggregate imaging, at 2 µM; inhibition of aggregation: stronger effect = higher value; nuclei count: measured here: cell count, toxicity
[3] = endothelial E-selectin expression blockers – imaging, HUVEC, immunofluorescence, MLSMR starter and 10KST1 sets, primary screen (AID 487;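 active means visually confirmed hit in the image check and inhibition above 20%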;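 on inhibition: signal is fraction of cell area covered by stained E-selectin grains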;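 on nuclei count: 100% = median nuclei count of all wells on the same plate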); settings: HUVEC TNFalpha-induced E-selectin immunofluorescence imaging, at 2 µM; inhibition: stronger effect = higher value; nuclei count: measured here: cell number, toxicity
[4] = biological target: Voltage-gated potassium channel subunit beta-2 (Rattus norvegicus) (UniProt P62483); test: inhibitors of rat Kvbeta2 reductase activity – biochemical, NADPH fluorescence, primary screen (AID 622;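 active means fluorescence slope higher than the sample average by over 3 SD, cut at about -0.22 in these data, passing the limit was not always enough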;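 further: slope of raw intensity against log time taken from 70 to 1610 s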); settings: recombinant KvBeta, 4-cyanobenzaldehyde reduction, at 10 µM, stronger effect = higher value
[5] = biological target: Voltage-gated potassium channel subunit beta-2 (Rattus norvegicus) (UniProt P62483); test: enhancers of rat Kvbeta2 NADPH turnover – biochemical, NADPH fluorescence, primary screen (AID 623;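 active means NADPH fluorescence slope more negative than the mean of all samples by about 3 SD, 99.7% confidence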;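 further: fluorescence intensity change per second fitted from 20 to 320 s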); settings: Recombinant KvBeta, NADPH fluorescence decrease slope, 10 min; at 10 µM; stronger effect = lower value
[6] = biological target: Muscarinic acetylcholine receptor M4 (Homo sapiens) (UniProt P08173); test: M4-linked GIRK flux change, two-sided – cell-based, HEK293 M4/GIRK, thallium flux, BTC-AM, M4 allosteric agonist project, primary screen (AID 625;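 active means fluorescence slope after compound addition differing from the mean of all tested samples at 99.7% confidence, mostly higher but some lower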;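 further: thallium influx through GIRK channels coupled to M4 in HEK293 cells with BTC-AM dye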); settings: at 10 µM, actives lie on both sides
Method in brief: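 Assay system: HEK293 cells with M4 receptor and GIRK channels / Controls: carbachol and DMSO controls / Schedule: 1 h dye loading, 2 min kinetic read / Technique: kinetic fluorescence with BTC-AM dye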

[7] = blockers of RIG-like receptor reporter activation – cell-based, Sendai virus stimulus, luciferase, 10K MLSCN set, TLR/RLR signaling modifier project, primary screen (AID 602276;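 active means inhibition at or above 50% at 10 µM; inactive means inhibition below 50%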;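 further: firefly luciferase from ISG56 promoter only with Renilla not read in this screen; 0% = Sendai virus plus DMSO and 100% = medium plus DMSO without virus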); settings: HEK293 RL24 IRF3 luciferase reporter, at 10 µM, stronger effect = higher value
[8] = TLR3 IRF3 reporter activation blockers – cell-based, poly I:C stimulus, luciferase, 10K MLSCN set, primary screen (AID 602277); settings: HEK293-TLR3 RL24 IRF3 luciferase reporter, at 10 µM, stronger effect = higher value

Muscarinic acetylcholine receptor M4 (Homo sapiens), sequence (P08173 whole entry, looked up): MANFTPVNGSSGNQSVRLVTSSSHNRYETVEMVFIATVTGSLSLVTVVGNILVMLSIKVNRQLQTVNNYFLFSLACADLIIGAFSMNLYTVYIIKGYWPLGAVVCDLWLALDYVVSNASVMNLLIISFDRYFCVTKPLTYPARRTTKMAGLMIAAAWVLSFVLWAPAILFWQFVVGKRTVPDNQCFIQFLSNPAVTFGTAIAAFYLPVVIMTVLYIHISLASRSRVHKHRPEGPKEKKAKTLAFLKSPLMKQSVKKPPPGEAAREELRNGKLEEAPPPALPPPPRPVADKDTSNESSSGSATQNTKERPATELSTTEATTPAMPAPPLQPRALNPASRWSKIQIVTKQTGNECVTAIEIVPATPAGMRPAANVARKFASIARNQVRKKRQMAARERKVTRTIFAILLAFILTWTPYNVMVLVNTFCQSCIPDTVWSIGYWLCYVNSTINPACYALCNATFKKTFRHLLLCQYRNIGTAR
Voltage-gated potassium channel subunit beta-2 (Rattus norvegicus), sequence (P62483 whole entry, looked up): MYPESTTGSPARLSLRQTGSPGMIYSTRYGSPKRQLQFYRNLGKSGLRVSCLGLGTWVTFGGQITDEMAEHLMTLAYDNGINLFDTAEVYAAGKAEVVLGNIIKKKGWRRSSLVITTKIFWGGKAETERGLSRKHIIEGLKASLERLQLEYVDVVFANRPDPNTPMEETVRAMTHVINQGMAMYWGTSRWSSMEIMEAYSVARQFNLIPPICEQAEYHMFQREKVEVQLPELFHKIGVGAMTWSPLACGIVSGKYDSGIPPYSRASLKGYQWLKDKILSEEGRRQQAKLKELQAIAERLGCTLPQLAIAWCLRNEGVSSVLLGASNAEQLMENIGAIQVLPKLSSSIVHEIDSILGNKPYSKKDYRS

| Structure (SMILES) | cell count [1] | inhibition [1] | inhibition of aggregation [2] | nuclei count [2] [%] | inhibition [3] | nuclei count [3] [%] | fluorescence slope [4] | NADPH fluorescence slope [5] | fluorescence slope [6] | inhibition [7] | inhibition [8] |
| --- | --- | --- | --- | --- | --- | --- | --- | --- | --- | --- | --- |
| Cc1nnc(SCC(=O)Nc2ccc3c(c2)OCCO3)n1CC1CCCO1 (stereo not given) | 662 | -5% (inactive) | -0.8% (inactive) | 105 | -39.4% (inactive) | 114 | -0.341 (inactive) | -5.6e-05 (inactive) | 0.00537 (inactive) | 14.8% (inactive) | 7.29% (inactive) |
| O=C(NCCc1ccccc1)C1CCN(S(=O)(=O)N2CCC3(CC2)OCCO3)CC1 | 715 | 0.2% (inactive) | -7.7% (inactive) | 111 | 16.5% (inactive) | 104 | -0.544 (inactive) | -4.5e-05 (inactive) | 0.00522 (inactive) | 21.6% (inactive) | 20.5% (inactive) |
| COc1ccc(Cc2nc3ccc(S(N)(=O)=O)cc3[nH]2)cc1OC | 423 | -22.9% (inactive) | 18.8% (inactive) | 58.6 | 75.1% (active) | 59.2 | -0.553 (inactive) | -2.6e-05 (inactive) | 0.00712 (inactive) | 9.58% (inactive) | 8.25% (inactive) |
| COc1ccc(-c2cc3nc(C)c(CCC(=O)NCc4ccco4)c(C)n3n2)c(OC)c1 | 393 | 4.9% (inactive) | -18.2% (inactive) | 105 | -25% (inactive) | 83.7 | -0.443 (inactive) | -0.00019 (inactive) | 0.00532 (inactive) | 12.2% (inactive) | 11.7% (inactive) |
| COc1ccc(N2C(=O)CC(N3CCN(S(=O)(=O)c4c(F)cccc4F)CC3)C2=O)cc1OC (stereo not given) | 418 | -6.6% (inactive) | 1% (inactive) | 99.7 | -20.1% (inactive) | 112 | -0.572 (inactive) | -1.2e-05 (inactive) | 0.00422 (inactive) | 9.5% (inactive) | 12.6% (inactive) |
| Cc1cc(C)nc(N2CCCC(C(=O)Nc3ccc4c(c3)OCO4)C2)n1 (stereo not given) | 563 | -19.4% (inactive) | 15.3% (inactive) | 71.5 | 7.1% (inactive) | 95.8 | -0.279 (inactive) | 4.9e-06 (inactive) | 0.0054 (inactive) | -3.52% (inactive) | -3.39% (inactive) |
| Cc1ccccc1NC(=O)C1Cc2ccccc2C(=O)O1 (stereo not given) | 193 | -5.8% (inactive) | -4.8% (inactive) | 76.3 | 20.2% (inactive) | 79.8 | -0.529 (inactive) | -3.3e-05 (inactive) | 0.00563 (inactive) | -9.01% (inactive) | -31.6% (inactive) |
| Cn1c(=O)c2c(nc(NCCc3ccccc3)n2CC(=O)NCCc2ccccc2)n(C)c1=O | 339 | 2.5% (inactive) | 6.2% (inactive) | 94.2 | -86.4% (inactive) | 105 | -0.575 (inactive) | 2.8e-06 (inactive) | 0.00514 (inactive) | 30.2% (inactive) | 31.9% (inactive) |
| O=C(NCc1ccco1)C1CC(=O)N(c2ccc(F)cc2)C1 (stereo not given) | 375 | 3.6% (inactive) | -0.9% (inactive) | 97.4 | -34.5% (inactive) | 124 | -0.593 (inactive) | -2e-05 (inactive) | 0.00568 (inactive) | 3.07% (inactive) | 12% (inactive) |
| O=C1C2CCCN2C(c2ccc(Cl)cc2)N1c1nccs1 (stereo not given) | 378 | -7.5% (inactive) | -18.3% (inactive) | 99.7 | 12.8% (inactive) | 92.8 | -0.556 (inactive) | -6e-05 (inactive) | 0.00531 (inactive) | 11.3% (inactive) | 13.5% (inactive) |
| CCOC(=O)c1ccc(-c2c(C(=O)OCC)oc3cc(O)c(CC)cc3c2=O)o1 | 676 | 6.9% (inactive) | 10.3% (inactive) | 104 | -22.1% (inactive) | 100 | -0.602 (inactive) | -2.5e-05 (inactive) | 0.00385 (inactive) | 15.3% (inactive) | 7.61% (inactive) |
| CCn1cc(C(=O)NCC2COc3ccccc3O2)c2cc(OC)c(OC)cc2c1=O (stereo not given) | 481 | -29.9% (inactive) | -6.2% (inactive) | 101 | -124% (inactive) | 116 | -0.481 (inactive) | -6.7e-05 (inactive) | 0.00554 (inactive) | 11.8% (inactive) | -1.62% (inactive) |
| Cc1ccccc1N(CC(=O)NCC1CCCO1)C(=O)C1(C)CC(=O)N=C2C=CC=CN21 (stereo not given) | 651 | -9.4% (inactive) | -3.5% (inactive) | 100 | -111% (inactive) | 133 | -0.492 (inactive) | -9.2e-06 (inactive) | 0.00558 (inactive) | 3.63% (inactive) | 1.93% (inactive) |
| CCOc1ccccc1NC(=O)N1CCCC1C(=O)Nc1nnc(CC)s1 (stereo not given) | 599 | -0.7% (inactive) | -35.9% (inactive) | 63.6 | -86% (inactive) | 98.7 | -0.296 (inactive) | -3.1e-05 (inactive) | 0.00525 (inactive) | 1.66% (inactive) | 12.7% (inactive) |
| C/C(=C\c1cc(C(=O)O)c(C)o1)CO | 417 | 5.1% (inactive) | 4.9% (inactive) | 94.9 | 39.5% (inactive) | 103 | -0.431 (inactive) | -0.00049 (inactive) | 0.00423 (inactive) | -6.67% (inactive) | -4.63% (inactive) |
| Cc1nn(-c2ccc(F)cc2)c2nc(N)c(C#N)c(-c3cccs3)c12 | 483 | 5.7% (inactive) | 3% (inactive) | 81.1 | -126% (inactive) | 160 | -0.437 (inactive) | -1.4e-05 (inactive) | 0.00193 (inactive) | 12.4% (inactive) | 20.7% (inactive) |
| COc1ccc(OC)c(NC(=O)Cc2coc3ccc(C)cc23)c1 | 451 | 3.5% (inactive) | 3.9% (inactive) | 97.1 | 46.7% (inactive) | 90.5 | -0.468 (inactive) | -3.1e-05 (inactive) | 0.0049 (inactive) | 13.3% (inactive) | 16.6% (inactive) |
| CCOC(=O)c1cc2oc(C)cc2n1CC(=O)OC1CCCCC1 | 353 | 5.3% (inactive) | -10.9% (inactive) | 110 | -13.6% (inactive) | 102 | -0.584 (inactive) | -2.1e-06 (inactive) | 0.00678 (inactive) | 1.83% (inactive) | 16.4% (inactive) |
| Cc1ccc(CC23CN4CCN(CC(C4)C2O)C3)c(C)c1 (stereo not given) | 435 | 0% (inactive) | 2% (inactive) | 107 | -40.9% (inactive) | 116 | -0.494 (inactive) | -2.9e-05 (inactive) | 0.0044 (inactive) | 18.9% (inactive) | 14.1% (inactive) |
| C=C(C)CSc1nnc2[nH]c(=O)cc(N)n12 | 371 | 0% (inactive) | 31.5% (inactive) | 54.8 | -70.9% (inactive) | 116 | -0.458 (inactive) | -6e-05 (inactive) | 0.00517 (inactive) | 15.7% (inactive) | 14.4% (inactive) |
| Cc1cccn2c(=O)c3cc(C#N)c(=O)n(CCCN4CCOCC4)c3nc12 | 519 | 1% (inactive) | 15.5% (inactive) | 71.7 | -24.9% (inactive) | 173 | -0.153 (inactive) | -1.6e-05 (inactive) | 0.00481 (inactive) | 11.2% (inactive) | 40.1% (inactive) |
| COc1ccc(-c2cnc(SCC(=O)Nc3ccc4c(c3)OCO4)n2Cc2ccco2)cc1 | 450 | 17.8% (inactive) | -8.7% (inactive) | 105 | -1.8% (inactive) | 110 | -0.5 (inactive) | -2.5e-05 (inactive) | 0.00501 (inactive) | 2.4% (inactive) | 36.8% (inactive) |
| COc1ccc(C2=NOC(C(=O)NCCCN3CCOCC3)C2)cc1 (stereo not given) | 315 | 3.5% (inactive) | 11.3% (inactive) | 86 | 11.5% (inactive) | 84.7 | -0.554 (inactive) | -0.000122 (inactive) | 0.00417 (inactive) | 11.7% (inactive) | 23.1% (inactive) |
| CCn1nnc(-c2ccccc2NC(=O)c2ccc(-n3cnnn3)cc2)n1 | 333 | -2.5% (inactive) | -19% (inactive) | 97.1 | 1.4% (inactive) | 90.6 | -0.5 (inactive) | -0.000135 (inactive) | 0.00365 (inactive) | 15.3% (inactive) | 15.5% (inactive) |
| COc1ccc(NC(=O)CCNC(=O)Cn2ccc3ccccc3c2=O)c(OC)c1 | 707 | -8.4% (inactive) | 22.3% (inactive) | 101 | -39.3% (inactive) | 115 | -0.331 (inactive) | -5.9e-05 (inactive) | 0.00839 (inactive) | 14.4% (inactive) | 15.6% (inactive) |
